The species named for data set [1] is Mus musculus. Description: Residual activity in mice at 120 minutes, expressed as [(ID%-kg)/g] (Radiolabeled compound). The class given is ADME, organism-based. Conditions: in vivo, 2 h; call rule not given here. Put shortly:
(§1)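 Male ICR mice (2–3 months, 20–30 g) under 1% isoflurane, body temperature held at 36–37 °C. No-carrier-added 18F ligand (400–450 μCi) in 0.9% saline with 0.1% Tween given via tail-vein catheter. Dynamic small-animal PET for 1–2 h. Brain and skull time-activity curves were averaged over four mice and fitted to a double-exponential model; bone uptake was fitted linearly or exponentially.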

The species entered for data set [2] is Mus musculus. Description: Compound was evaluated for washout rate in mice (Radiolabeled compound). The class given is ADME, organism-based. The following applies: in vivo. Put shortly:
as §1

The species named for data set [3] is Mus musculus. The experiment in a line: Maximum activity in mice, expressed as [(ID%-kg)/g] (Radiolabeled compound). The following applies: in vivo. Format: ADME, organism-based. Put shortly:
as §1

The species entered for data set [4] is Mus musculus. Description: Time at maximum activity in mice (Radiolabeled compound). The class given is ADME, organism-based. The following applies: in vivo. Put shortly:
as §1

Data set [5] in a line: Compound was evaluated for distribution coefficient (logD) measured at pH7.4. The following applies: octanol/water, pH 7.4. Format: physicochemical. Put shortly: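 Shake-flask partition: ligand (3–5 mg) in 0.1 M sodium phosphate pH 7.4 (6.0 mL) with n-octanol (1.0 mL). Vortexed 1 min, shaken 1 min, filtered, left 10 min at RT, centrifuged 5000g for 10 min. Value is the ratio of organic-phase to aqueous-phase concentration.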

Data set [6] is filed under the species Mus musculus. The experiment in a line: Compound was evaluated for rate of bone uptake in mice; NA - not active (Radiolabeled compound). Format: ADME, organism-based, Bone element. The following applies: in vivo.
Data set [7] is filed under the species Mus musculus. The experiment in a line: Compound was evaluated for washout rate in mice after radiolabeled ligand injected. The following applies: in vivo. The class given is ADME, organism-based. Put shortly: as §1
Data set [8] relates to Mus musculus. The experiment in a line: Maximum activity (i.v.) after in mice, expressed as [(ID%-kg)/g] (Radiolabeled compound). The class given is ADME, organism-based. The following applies: in vivo, iv. Put shortly: as §1
Data set [9] has as its system Mus musculus. Description: Compound was evaluated for rate of bone uptake after administration of radiolabeled in mice (Radiolabeled compound). The class given is ADME, organism-based, Bone element. The following applies: in vivo. Put shortly:
as §1

For data set [10], the species on record is Mus musculus. Description: Compound was evaluated for rate of bone uptake in mice (Radiolabeled compound). Format: ADME, organism-based, Bone element. The following applies: in vivo. Put shortly: as §1
Data set [11] is described as follows: Compound (i.v.) was evaluated for uptake rate constants in brainstem of rhesus monkeys (Radiolabeled compound). The class given is ADME, tissue-based, Brain. The following applies: cercopithecidae, iv. Put shortly:
(§2)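 Rhesus monkey with urinary catheter; ECG, temperature, heart and respiration rates monitored. A 32 min 68Ge transmission scan was taken for attenuation correction. 18F ligand (2.9 mCi) given iv. Dynamic 3D head PET ran 120 min (33 frames, 30 s–5 min). Regional uptake and elimination rate constants were fitted from time-activity curves.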

Data set [12] is described as follows: Compound (i.v.) was evaluated for uptake rate constants in striatum of rhesus monkeys (Radiolabeled compound). Conditions: cercopithecidae, iv. Format: ADME, tissue-based. Put shortly: as §2
Data set [13] can be described thus: Compound (i.v.) was evaluated for elimination rate constants in brainstem of rhesus monkeys (Radiolabeled compound). The class given is ADME, tissue-based, Brain. The following applies: cercopithecidae, iv, read-out: Activity (converted). Put shortly:
as §2

Data set [14] concerns Mus musculus. Description: Compound was evaluated for elimination rate constants in vivo in whole blood of normal mice (Radiolabeled compound). Format: ADME, organism-based. Put shortly:
(§3)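 Normal mice given 18F ligand iv during PET. Serial blood samples (10–35 μL) were taken and analysed by reverse-phase HPLC for parent, lipophilic and polar radioactive components. Parent, lipophilic and total curves were fitted to single-exponential decay; the polar metabolite curve was fitted double-exponentially to give rate constants.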

The nature of data set [15]: Compound (i.v.) was evaluated for elimination rate constants in jaw bone of rhesus monkeys; NA = not active (Radiolabeled compound). The class given is ADME, tissue-based, Bone element. The following applies: cercopithecidae, iv. Put shortly: as §2
Data set [16] is described as follows: Compound (i.v.) was evaluated for uptake rate constants in cerebellum of rhesus monkeys (Radiolabeled compound). The following applies: cercopithecidae, iv. The class given is ADME, tissue-based. Put shortly:
as §2

A short description of data set [17]: Compound (i.v.) was evaluated for elimination rate constants in frontal cortex of rhesus monkey (Radiolabeled compound). The following applies: cercopithecidae, iv, read-out: Activity (converted). Format: ADME, tissue-based. Put shortly: as §2
The nature of data set [18]: Compound (i.v.) was evaluated for uptake rate constants in frontal cortex of rhesus monkey (Radiolabeled compound). Format: ADME, tissue-based. Conditions: cercopithecidae, iv. Put shortly:
as §2

The subject of data set [19] is Mus musculus. Description: Compound was evaluated for uptake rate constants in vivo in whole blood of normal mice (Radiolabeled compound). Format: ADME, organism-based. Put shortly:
as §3

Data set [20] has as its system Mus musculus. Description: Compound was evaluated for uptake rate constants in vivo in whole blood of normal mice; NA = not active (Radiolabeled compound). Format: ADME, organism-based. Put shortly:
as §3

Data set [21] in a line: Compound (i.v.) was evaluated for uptake rate constants in jaw bone of rhesus monkey (Radiolabeled compound). The class given is ADME, tissue-based, Bone element. The following applies: cercopithecidae, iv. Put shortly: as §2
A short description of data set [22]: Compound (i.v.) was evaluated for elimination rate constants in striatum of rhesus monkey (Radiolabeled compound). The class given is ADME, tissue-based. Conditions: cercopithecidae, iv. Put shortly:
as §2

Data set [23] is described as follows: Compound (i.v.) was evaluated for elimination rate constants in cerebellum of rhesus monkeys (Radiolabeled compound). Conditions: cercopithecidae, iv. The class given is ADME, tissue-based. Put shortly: as §2
Data set [24] concerns Mus musculus. The experiment in a line: Compound (i.v.) was tested for maximum activity in mice (Radiolabeled compound). The following applies: in vivo, iv. Format: ADME, organism-based. Put shortly: as §1

Structures are written as SMILES. “And” between values parts separate entries of the source, which are not always exact repeats. Equal entries are not always repeated.

In general, logD refers to the decadic logarithm of the distribution of all forms, ionised or not, between an organic phase and buffer at a given pH. Turning to `CN(C)c1ccc(-c2cn3cc([125I])ccc3n2)cc1`, the Activity in the data set listed under Mus musculus [1] was 0.0108; in the data set listed under Mus musculus [2], 0.122 min⁻¹; in the data set listed under Mus musculus [3], 0.216; in the data set listed under Mus musculus [4], 2 min; in the data set filed under Mus musculus [6], “Not Active”. Also, in data set [5], the logD amounted to 3.58.
Take `CN(CCCF)c1ccc(-c2cn3cc(I)ccc3n2)cc1`: the Activity is 0.127 min⁻¹ in the data set filed under Mus musculus [7]; 0.0479 in the data set listed under Mus musculus [1]; 1.83 min in the data set listed under Mus musculus [4]; 0.157 in the data set with Mus musculus [8]; 0.00728 min⁻¹ with Mus musculus [9]. The compound further came in with a logD in data set [5] of 4.6.
With `CN(CCF)c1ccc(-c2cn3cc(I)ccc3n2)cc1`, the Activity in the data set listed under Mus musculus [10] was 0.0016 min⁻¹; in [11] it was 1 min⁻¹; in [12], 0.972 min⁻¹; in the data set listed under Mus musculus [1] it was 0.111; in the data set with Mus musculus [14] it was 1.14 min⁻¹ and 0.722 min⁻¹ and 0.801 min⁻¹; in data set [15], “Not Active”. The Activity in the data set listed under Mus musculus [2] is 0.334 min⁻¹; in the data set with Mus musculus [8], 0.161; in [16], 1.09 min⁻¹; in data set [18] it was 0.859 min⁻¹; in the data set with Mus musculus [19], 0.576 min⁻¹; in the data set with Mus musculus [20], “Not Active”. In addition, the Activity in data set [21] turned out to be 0.373 min⁻¹; in data set [22], 0.0859 min⁻¹; in [23], 0.0854 min⁻¹; with Mus musculus [24], 0.5 min. Further, the k el is 0.000813 s⁻¹ in data set [13] and 0.00101 s⁻¹ in data set [17]. This compound gave a logD in data set [5] of 4.41.

The values above are taken from ChEMBL document CHEMBL1137092, “Synthesis and evaluation of two 18F-labeled 6-iodo-2-(4'-N,N-dimethylamino)phenylimidazo[1,2-a]pyridine derivatives as prospective radioligands for beta-amyloid in Alzheimer's disease” (J Med Chem, 2004).
